Only a selection was taken, and hits are over-represented in it overall.
IDH1 R132H inh – blocks human IDH1 R132H reductase activity | O75874 | diaphorase/resazurin fluorescence, 60 min | inhibition, % at 10 µM | 70,000 tested, 0.18% active | AID 624101; in the data active = inhibition above about 34%; inconclusive = no clear call, values can overlap the other calls; inactive = below about 11%;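 note: 0% = DMSO and 100% = no enzyme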
Target sequence (O75874 whole entry R132H): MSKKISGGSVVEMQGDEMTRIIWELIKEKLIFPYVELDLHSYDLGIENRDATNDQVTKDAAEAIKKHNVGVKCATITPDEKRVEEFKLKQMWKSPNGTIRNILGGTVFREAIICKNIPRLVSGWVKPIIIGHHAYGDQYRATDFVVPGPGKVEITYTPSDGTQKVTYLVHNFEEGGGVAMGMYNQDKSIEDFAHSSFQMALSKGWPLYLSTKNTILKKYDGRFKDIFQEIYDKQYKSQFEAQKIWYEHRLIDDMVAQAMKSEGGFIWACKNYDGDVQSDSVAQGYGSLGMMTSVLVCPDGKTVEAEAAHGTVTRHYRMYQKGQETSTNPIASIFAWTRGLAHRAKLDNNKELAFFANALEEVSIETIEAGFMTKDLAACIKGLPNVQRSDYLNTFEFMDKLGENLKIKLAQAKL
Pf Dd2 growth – blocks growth of Plasmodium falciparum Dd2 parasites; P. falciparum Dd2 growth, SYBR Green, 72 h; active compounds read low; activity change, % at 10 µM; 94,000 tested, 2.3% active; in the data active = activity change below about -80%; inconclusive = no clear call, values can overlap the other calls
GASC1 inh – inhibitors of human demethylase GASC-1 KDM4C | Q9H3R0 | GST-KDM4C 2-372, H3K9me3 peptide, LANCE TR-FRET | inhibition, % at 12.5 µM | 96,000 tested, 0.15% active | AID 720574;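 active = mean replicate inhibition above about 25%, with at least 55% of replicates also reaching it, limit read from the data, passing the limit was not always enough; inconclusive = only one of those two conditions met; inactive = neither condition met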
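Material: N-terminal GST-fused human GASC-1 (KDM4C) fragment, residues 2-372. Input: 10 nM enzyme. Incubation: enzyme reaction 30 min, then detection 60 min, both room temperature. Doses: one test concentration per compound. Read-out basis: inhibition from TR-FRET ratio decrease. Detection: LANCE TR-FRET, excitation 340 nm, emissions 618 and 671 nm.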
Starred values were filed as active, the others as inactive; ? = inconclusive; nt = not tested or not shown.

SMILES	IDH1 R132H inh	Pf Dd2 growth	GASC1 inh
C[C@@H]1CN([C@@H](C)CO)C(=O)c2cc(NC(=O)CCC(F)(F)F)ccc2O[C@@H](C)CCCCO[C@@H]1CN(C)S(=O)(=O)c1ccc(Cl)cc1	-0.1	-85.6*	0.2
CN1c2ccc(C#Cc3cccnc3)cc2[C@H]2[C@H](CCN2C(=O)C2CCCC2)[C@H]1CO	nt	-88.8*	-3.7
CC(=O)N1[C@@H](CO)[C@@H]2c3ccccc3N(S(=O)(=O)c3ccccc3C)C[C@@H]21	nt	10.9	-0.9
C[C@@H]1CN([C@@H](C)CO)C(=O)c2c(c3ccccc3n2C)-c2ccccc2CO[C@@H]1CN(C)C(=O)Nc1ccccc1	nt	-65.7	-0.1
C[C@H](CO)N1C[C@H](C)[C@H](CN(C)Cc2ccc(C(=O)Nc3ccccc3N)cc2)Oc2c(NC(=O)c3cnccn3)cccc2C1=O	-0.3	-86.0*	-0.5
C[C@@H]1CCCCO[C@@H](CN(C)Cc2ccccc2)[C@@H](C)CN([C@H](C)CO)C(=O)c2cc(NC(=O)CCCCCC(=O)Nc3ccccc3N)ccc2O1	0.5	-84.5*	-1.1
C[C@H]1CCCCO[C@@H](CN(C)C(=O)Nc2ccccc2)[C@@H](C)CN([C@@H](C)CO)C(=O)c2cc(NC(=O)Cc3ccccc3)ccc2O1	2.6	7.4	0.1
C[C@H]1CN([C@@H](C)CO)C(=O)c2cc(NC(=O)Nc3cccc4ccccc34)ccc2O[C@H]1CN(C)C(=O)Nc1ccc(C(F)(F)F)cc1	-0.3	-91.2*	-3.7
C[C@H]1CN([C@@H](C)CO)S(=O)(=O)c2ccc(C3=CCCC3)cc2O[C@@H]1CN(C)C(=O)c1cnccn1	3.4	22.5	2.7
C[C@H](CO)N1C[C@H](C)[C@H](CN(C)C(=O)Nc2ccc3c(c2)OCO3)OCCCC[C@H](C)Oc2ccc(NC(=O)Nc3cccc4ccccc34)cc2C1=O	1.2	38.7	-1.8
C[C@@H]1CN([C@H](C)CO)C(=O)c2cccc(NC(=O)Nc3cccc4ccccc34)c2O[C@@H]1CN(C)C(=O)Nc1ccc(C(F)(F)F)cc1	0.5	-91.9*	-2.3
COc1ccccc1-c1ccc2c(c1)O[C@@H](CN(C)S(=O)(=O)c1ccc(C)cc1)[C@H](C)CN([C@@H](C)CO)S2(=O)=O	nt	-83.9*	1.1
Cc1noc(C)c1NC(=O)Nc1ccc2c(c1)C(=O)N([C@H](C)CO)C[C@@H](C)[C@H](CN(C)CC1CC1)OCCCC[C@@H](C)O2	nt	63.8	0.6
CO[C@H]1CN(C)C(=O)c2ccc(NC(=O)c3nc4ccccc4s3)cc2OC[C@@H](C)N(Cc2ccncc2)C[C@H]1C	0.3	-31.5	0.6
COCC(=O)N1CCC2(CC1)CN(Cc1ccc3c(c1)OCO3)[C@@H](CO)c1c2c2ccc(OC)cc2n1C	nt	-70.7	0.8
COc1ccc2c3c(n(C)c2c1)[C@@H](CO)N(Cc1ccc2c(c1)OCO2)CC31CN(C(=O)c2ccc3c(c2)OCO3)C1	nt	-85.0*	-1.9
Cc1noc(C)c1NC(=O)Nc1ccc2c(c1)C(=O)N([C@H](C)CO)C[C@@H](C)[C@H](CN(C)S(=O)(=O)c1ccccc1)OCCCC[C@@H](C)O2	nt	-46.7	0.4
O=C(Nc1ccc(F)cc1)N[C@@H]1CC[C@H](CC(=O)N2CCOCC2)O[C@@H]1CO	-0.2	18.0	3.0
Cc1ccc(S(=O)(=O)N(C)C[C@@H]2OCCCC[C@H](C)Oc3ccc(NC(=O)NC4CCCCC4)cc3C(=O)N([C@H](C)CO)C[C@H]2C)cc1	-1.5	-85.3*	-0.1
C[C@@H]1CN([C@H](C)CO)C(=O)c2cc(C#CCN(C)C)cnc2O[C@H]1CN(C)C(=O)c1cccnc1	-1.9	30.7	1.0
CCCC(=O)Nc1ccc2c(c1)OC[C@@H](C)N(Cc1ccc(-c3ccccn3)cc1)C[C@H](C)[C@@H](OC)CN(C)C2=O	-0.3	-46.6	2.1
CCCC(=O)N1CC2(CN(C(=O)Nc3cccc(F)c3)C2)c2c(n(C)c3cc(OC)ccc23)[C@@H]1CO	nt	-22.7	-2.5
O=C(N[C@H]1CC[C@@H](CCNC(=O)C2CCCC2)O[C@H]1CO)c1ccccn1	-0.2	9.5	-1.2
CN(C)CC(=O)N[C@H]1CC[C@H](CCn2cc(C3CC3)nn2)O[C@H]1CO	-0.1	19.2	5.8
O=C(Nc1cc(F)ccc1F)N[C@H]1CC[C@H](CCNC(=O)c2cnccn2)O[C@@H]1CO	0.0	-10.9	-0.8
SMILES	IDH1 R132H inh	Pf Dd2 growth	GASC1 inh
Cc1ccc(S(=O)(=O)N(C)C[C@H]2OCc3ccccc3-c3c(n(C)c4ccccc34)C(=O)N([C@@H](C)CO)C[C@H]2C)cc1	nt	-86.5*	-0.7
O=C(N[C@H]1CC[C@@H](CCNS(=O)(=O)c2ccc(F)cc2)O[C@H]1CO)C1CC1	-0.2	13.3	-1.0
COc1cc2c(cc1OC)C1(Cc3ccc4c(c3C1O)OCO4)N(C)CC2 (stereo not given)	0.7	nt	nt
C[C@@H]1CN([C@@H](C)CO)C(=O)c2cc(NC(=O)C3CCCCC3)ccc2O[C@H]1CN(C)C(=O)Nc1cccc2ccccc12	nt	-40.2	-0.3
C[C@H](CO)N1C[C@H](C)[C@@H](CN(C)C(=O)Nc2cccc3ccccc23)Oc2ccc(NC(=O)Nc3ccc(C(F)(F)F)cc3)cc2C1=O	-6.4	-95.8*	3.0
C[C@H]1CCCCO[C@@H](CN(C)Cc2ccccc2)[C@@H](C)CN([C@@H](C)CO)C(=O)c2cc(N(C)C)ccc2O1	0.8	-36.3	0.5
CCNC(=O)[C@H]1[C@H](CO)[C@H]2Cn3c(ccc(-c4ccccc4)c3=O)[C@H]2N1Cc1ccc2c(c1)OCO2	nt	-9.7	0.0
COc1ccc(S(=O)(=O)N[C@@H]2C=C[C@@H](CC(=O)NCc3ccccc3F)O[C@H]2CO)cc1	-0.1	-8.3	-1.4

High-throughput results (PubChem BioAssay)
